Bioassay records deposited in PubChem by several laboratories.
KCNK3 block: human KCNK3 channel inhibition, primary screen. O14649. CHO-KCNK3 thallium flux, FluxOR fluorescence; active compounds read low. B-score at 10 µM. actives 0.84% (n = 340,000). AID 602410;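 active means B-score under library mean minus 4 SD, starting fluorescence ratio at most library mean plus 5 SD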;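 further: more negative B-score means stronger inhibition of thallium flux through KCNK3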
Target sequence (O14649 whole entry, looked up): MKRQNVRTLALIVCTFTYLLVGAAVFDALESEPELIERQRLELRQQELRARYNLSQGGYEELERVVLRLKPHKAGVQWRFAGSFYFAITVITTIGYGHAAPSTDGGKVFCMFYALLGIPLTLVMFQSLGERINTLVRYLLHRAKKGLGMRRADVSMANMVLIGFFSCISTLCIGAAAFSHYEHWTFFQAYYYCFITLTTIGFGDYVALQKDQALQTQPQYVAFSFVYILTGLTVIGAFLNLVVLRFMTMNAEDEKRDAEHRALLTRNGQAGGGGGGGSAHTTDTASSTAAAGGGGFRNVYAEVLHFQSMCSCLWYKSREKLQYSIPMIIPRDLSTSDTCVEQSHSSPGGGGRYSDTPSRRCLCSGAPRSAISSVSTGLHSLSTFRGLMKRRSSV
KCNQ1 act: human KCNQ1 channel potentiation or activation; CHO-K1 KCNQ1, thallium flux FluxOR fluorescence; active compounds read high; B-score at 10 µM; actives 0.35% (n = 310,000);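 active means fluorescence ratio B-score, a plate-corrected score, at least three library SD, with initial intensity B-score within 5 SD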
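Doses: Single concentration per compound, DMSO matched to controls | Test system: KCNQ1-transfected CHO-K1 cells | Timing: 90 min dye loading and 20 min compound exposure, both at room temperature | Measured by: Kinetic FluxOR thallium fluorescence, 10-s 1-Hz baseline, 110-s post-stimulus read | Medium: Assay buffer with matched DMSO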
hERG rescue: compounds protecting human hERG from proarrhythmic drug block; Q12809; CHO-hERG, FluxOR thallium flux, dofetilide IC70 present; activation (rescue from dofetilide block), less the hit threshold, % at 10 µM; actives 0.51% (n = 310,000); AID 1511;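 active means activation above the mean of controls blocked by dofetilide plus 5 SD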;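 further: thallium influx through hERG after potassium depolarization seen as dye fluorescence rise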
KCNQ1 block: blocks the human KCNQ1 potassium channel; CHO-K1 KCNQ1, FluxOR thallium flux fluorescence; active compounds read high; B-score at 10 µM; actives 1.3% (n = 310,000); AID 2642;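 active means compounds whose thallium flux B-score, printed positive for inhibition, exceeds three library SD while starting fluorescence stays within three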;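 further: channel opened by potassium depolarization with thallium stimulus after 20 min compound exposure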
KCNK9 block: blocks the human KCNK9 two-pore domain potassium channel | Q9NPC2 | HEK293 KCNK9, FluxOR thallium flux fluorescence; active compounds read low | B-score at 10 µM | actives 1.2% (n = 310,000);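 active means ratio B-score over 3 SD below the library mean, with starting fluorescence within 5 SD of its mean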;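 further: negative B-score means less thallium flux so channel inhibition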
Cl transport mod: KCC2 (human) Cl- transport modulation; KCC2 cells, thallium flux FluoZin-2 fluorescence; B-score of Tl+ flux slope (higher = more flux/activation; lower = inhibition) at 10 µM; actives 2.2% (n = 190,000); AID 1456;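 active means thallium flux slope and its plate-corrected score both differing from the plate sample mean at a set confidence after two filtering rounds, in either direction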;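 further: slope of fluorescence scaled to starting intensity during 10 to 20 s after thallium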
KCNK9 inh conf: confirmation of human KCNK9 potassium channel inhibitors | shares compounds with KCNK9 block | HEK293 KCNK9 cells, FluxOR thallium flux fluorescence | inhibition, % at 10 µM | actives 43% (n = 4,900);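 active means thallium signal inhibited by more than 5 SD of the compound-free buffer control wells, on both duplicate plates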
Kir21 sel: tests whether KCNK9 modulators also affect mouse Kir2.1. actives 4% (n = 4,900). inhibition, % at 10 µM. AID 492993. Kir2.1 cells, FluxOR thallium flux fluorescence. shares compounds with KCNK9 block;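 active means thallium signal drop more than 5 SD beyond the mean of the no-compound control wells, seen in both duplicate plates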;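 further: signal is fluorescence rise after thallium addition divided by baseline fluorescence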
KCNK9 uninduced: second counter-screen for KCNK9 modulators: effect in non-induced cells | actives 40% (n = 4,900) | shares compounds with KCNK9 block | non-induced KCNK9-HEK293, FluxOR thallium flux | AID 492997 | inhibition, % at 10 µM;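 active means thallium signal drop beyond 5 SD of the untreated control mean, on both duplicate plates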
Numbers stand for hits; i = inactive; nt = not tested or not shown. Shown are actives, neighbours in structure and some others; about 4.1% of the full set was active somewhere.

SMILES	KCNK3 block	KCNQ1 act	hERG rescue	KCNQ1 block	KCNK9 block	Cl transport mod	KCNK9 inh conf	Kir21 sel	KCNK9 uninduced
Cn1c(CC(=O)Nc2ccccc2)c(Sc2ccccc2)c2ccccc21	i	i	i	i	i	i	i	i	i
CCn1c2c(c3cc(OCC(C)C)ccc31)CCCC2=O	i	i	i	i	i	i	i	i	i
CCOC(=O)N1CCN(c2ccc(S(=O)(=O)N3CCC(C)CC3)cc2[N+](=O)[O-])CC1	i	nt	nt	nt	nt	nt	nt	nt	nt
CC(=O)Nc1ccc(N2C(C(C)=O)=NN(c3ccccc3)C2c2cccs2)cc1 (stereo not drawn)	i	i	i	i	i	i	nt	nt	nt
CCn1c(=O)c(C(=O)NNC(=O)c2ccccc2)c(O)c2ccccc21	i	i	i	i	i	nt	nt	nt	nt
Brc1cc2c(cc1C1Nc3ccccc3C3C=CCC31)OCO2 (stereo not drawn)	i	i	i	i	-8.3	i	56%	i	42%
O=Cc1cn(-c2ccccc2)nc1-c1ccccc1	i	i	i	i	i	nt	nt	nt	nt
COc1ccc(C(=O)Nc2nnc(SCC(=O)NCc3ccco3)s2)c(OC)c1	i	i	i	i	i	nt	nt	nt	nt
CCOC(=O)c1sc(NC(=S)NC(=O)c2ccccc2Cl)c(C(=O)OCC)c1C	i	i	i	i	-9.1	nt	i	i	i
CCn1cc(C(=O)N[C@@H](CCSC)C(=O)NC(C)(C)CO)c(=O)c2cc3c(cc21)OCO3	i	i	i	i	i	nt	nt	nt	nt
CN(C)c1ccc2c(c1)Sc1cc(N(C)C)ccc1N2C(=O)c1ccccc1	i	i	i	6	i	i	i	i	i
O=C(Nc1ccc(F)cc1F)c1sccc1SCc1cccc(C(F)(F)F)c1	i	i	i	8	-11.7	i	68.0%	42.5%	49.5%
Cc1cc(C)n(CCNC(=O)C2CCC(=O)N(Cc3ccc(Cl)cc3)C2)n1 (stereo not drawn)	i	i	i	i	i	nt	nt	nt	nt
Clc1ccc(-c2nnc(CCc3ccccc3)o2)c(Cl)c1	i	i	i	i	i	i	i	i	i
O=C(CN1CCN(CN2C(=O)NC3(CCCCCC3)C2=O)CC1)Nc1ccc(F)cc1	i	nt	nt	nt	nt	nt	nt	nt	nt
CCNc1ncnc2c1cnn2C1CCCO1 (stereo not drawn)	i	nt	nt	nt	nt	nt	nt	nt	nt
COC(=O)c1cc(C(=O)OCC(=O)Nc2ccc(N3CCOCC3)cc2)cc([N+](=O)[O-])c1	i	nt	nt	nt	nt	nt	nt	nt	nt
COc1ccc(NC2CCCN(C(=O)c3cccs3)C2)cc1 (stereo not drawn)	i	i	i	i	i	nt	i	i	i
COc1cc(/C=C2\SC(=Nc3ccccc3)NC2=O)cc(Cl)c1O	i	i	i	i	i	nt	nt	nt	nt
c1ccc(CN2CCN(c3nc(-c4ccccc4)nc4ccccc34)CC2)cc1	i	i	i	i	-17	i	34%	i	28%
O=[N+]([O-])c1ccc(O)c(/C=N/NC(=S)Nc2ccc(Cl)cc2Cl)c1	i	i	i	i	i	9.22	i	i	i
Cc1sc2nc(CSc3ccccc3)nc(N3CCN(C)CC3)c2c1C	i	i	i	i	i	i	i	i	30%
O=[N+]([O-])c1cc(/C=N/O)ccc1Oc1cccc(Cl)c1	i	i	i	i	-10	i	41%	i	25%
CCc1cc(C(=O)N2CCCC(C(=O)c3ccc(Cl)cc3)C2)no1 (stereo not drawn)	i	i	i	i	i	nt	i	i	i
O=C(NCCCN1CCOCC1)c1sc2cc([N+](=O)[O-])ccc2c1Cl	i	i	i	i	i	i	i	i	i
Cc1ccc(C(=O)N(C)CC(=O)Nc2ccc(N3CCOCC3)cc2)s1	i	i	i	i	i	nt	nt	nt	nt
